Only a selection was taken, and hits are over-represented in it overall.
Hsp70 act: Hsp70 transcriptional activators, primary screen, cell-based, HeLa, Hsp70 promoter luciferase, luminescence, 10 µM. HeLa Hsp70 promoter luciferase reporter; scaled: vehicle 0, proteasome-inhibitor control 100%. activation, % at 10 µM. actives 0.04% (n = 200,000). AID 1203, 2008;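 active means activation above the mean across all tested compounds plus 3 SD, cutoff set per campaign, cut at about 5.5% in these data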;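 further: 100% = MG132 at 30 µM as the positive control and 0% = DMSO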
L major viab: Leishmania major promastigote growth inhibition, primary screen; Leishmania major promastigotes, resazurin fluorescence viability; inhibition, % at 10 µM; actives 9% (n = 200,000); AID 1063, 2008; in the data active means inhibition above about 50%;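 further: promastigotes grown with compound for 44 hours at 28 °C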
HSF1 activator: HSF-1 activators, primary screen, NIH3T3-HGL cells, MG132 stress, luminescence, single point; NIH3T3-HGL HSF-1 luciferase reporter, 8 h; 100% = twice DMSO control signal; activation, % at 9 µM; actives 1.7% (n = 300,000); AID 504408, 2011;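 active means mean replicate activation of at least 50% with a set share of replicates each reaching 50%; inconclusive means only one of those two conditions met; inactive means mean below 50% and too few replicates reaching it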;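 further: 0% = median of the neutral control wells and 100% = twice that signal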
T cruzi inh: inhibitors of intracellular T. cruzi growth, primary screen, luminescence, NIH3T3 host cells. inhibition, % (no concentration beside the values). T. cruzi beta-gal in NIH3T3, 90 h. AID 1885, 2009. actives 1.4% (n = 300,000);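 active means mean inhibition across valid replicates above about 55%, limit read from the data; inconclusive means mean below that limit but half or more replicates reach it; inactive means mean below it, under half of replicates reach it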;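 further: signal also drops with host cell toxicity which is not excluded here; 0% = plate median of DMSO wells and 100% = zero luminescence signal; higher percent means less beta-gal luminescence so fewer parasites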
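System: NIH/3T3 fibroblasts plus reporter T. cruzi. Medium: DMEM plus 2% FBS. Probe or stimulus: 5000 reporter trypomastigotes per well. Compound: single 50 nL compound addition per well in DMSO. Incubation: co-culture of at least 90 h after 3 h attachment. Detection: GalScreen β-gal luminescence, detergent lysis, 60 min. Evaluation: parasite load inhibition, %.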
HSF1 inhib: HSF1 inhibitors in luciferase reporter cells, primary screen, cell-based, NIH3T3, luminescence; activity change, negative = inhibition, % at 7.5 µM (by protocol); NIH3T3-HGL HSE-luciferase, MG132-induced, luminescence 8 h; active compounds read low; actives 0.77% (n = 300,000); AID 2098, 2009;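 active means more than half of replicate wells show activity change below -50%, luminescence cut by over half; inconclusive means some wells, but at most half, below -50%; inactive means no replicate well below -50%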;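 further: luciferase reports HSF-1 transcriptional activity via heat shock element; 0% = median of DMSO wells and -100% = zero luminescence signal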
* hit, by the source's call; u = inconclusive; x = not tested or not shown.

SMILES	Hsp70 act	L major viab	HSF1 activator	T cruzi inh	HSF1 inhib
COc1ccc(NC(=O)c2ccc([N+](=O)[O-])cc2[N+](=O)[O-])c(OC)c1	-0.3	6.3	5.6	61.2*	-0.2
c1ccc(Cn2c(CNc3nc4ccccc4n3CCN3CCCCC3)nc3ccccc32)cc1	0.2	99.7*	-5.8	0.3	3.1
O=C(C1CCC(=O)N(C2CCCC2)C1)N1CCN(Cc2cccc(Cl)c2)CC1 (stereo not given)	x	x	14.6	-1.7	-6.7
CCn1c(SCC(=O)N2CCCCC2C)nc2c1c(=O)n(C)c(=O)n2C (stereo not given)	x	x	-14.8	-11.3	-6.3
N=c1c(C(=O)NCCc2ccccc2)cc2c(=O)n3ccccc3nc2n1Cc1ccco1	x	x	74.7*	11.2	45.8
CCn1c(C)nnc1SCC(=O)Nc1ccc(Cl)cc1	x	x	-9.6	-5.4	4.1
COCCn1c(C)cc(C(=O)CSc2ccc(NC(C)=O)cc2)c1C	-0.2	-2.9	-23.0	-8.7	-22.3
O=C(N1CCCCCC1)n1c(Cc2ccccc2)nc2ccccc21	0.0	63.2*	-0.5	1.3	-1.7
O=C(O)COCC(=O)N1CCN(C2c3ccccc3-c3ccccc32)CC1	x	x	-16.7	2.5	-11.8
CCn1ncc(Br)c1C(=O)N(C)C12CC3CC(CC(C3)C1)C2	-0.1	51.3*	6.8	21.8	-12.0
CC(C)C(=O)NNC(=O)CSc1nc(C2CCCCC2)nc2ccccc12	-0.2	4.9	-6.2	2.9	8.9
CCn1c(=S)sc2c(=O)n(-c3ccccc3)c(SC)nc21	0.1	87.1*	-1.5	13.5	-8.1
CN1CCN(c2ncnc3c2c(-c2ccccc2)cn3-c2ccc(F)cc2)CC1	-0.2	58.1*	-7.1	30.6	-3.3
CC(Cc1nnc(N)s1)c1ccccc1 (stereo not given)	x	x	-8.8	-8.7	1.2
C/C(=N\NC(=O)COc1ccc([N+](=O)[O-])cc1)C(C)(C)C	0.0	-3.1	-2.5	-18.1	1.8
Cc1ccc(NC(=O)N(CCCN2CCOCC2)Cc2cccnc2)cc1C	-0.2	64.6*	-49.9	26.4	-35.1
O=C(CNC(=O)c1ccc(Cl)cc1)NCC(F)(F)F	-0.3	55.1*	-9.9	-11.8	4.6
CCCCOc1ccccc1NC(=O)CC1SC(=NCC)N(CC)C1=O (stereo not given)	0.1	2.5	26.3	13.9	6.4
O=C(c1ccc(S(=O)(=O)Nc2ccccc2)cc1)N1CCCCCCC1	x	x	-5.7	-1.1	3.1
CC(CCc1ccccc1)NC(=O)COC(=O)c1ccc(S(C)(=O)=O)c([N+](=O)[O-])c1 (stereo not given)	-0.2	-0.2	-78.4	46.0	-79.4*
O=C(Nc1ccccc1SCC1CSc2nc3ccccc3c(=O)n21)c1ccccc1 (stereo not given)	-0.1	-8.0	1.8	13.0	-8.6
CC(C)(C)NCCCCOc1ccccc1F	-0.3	99.6*	-7.3	-8.3	0.4
CCOc1ccc(N(CC(=O)N2CCCCC2)S(=O)(=O)c2ccc(Cl)cc2)cc1	x	x	-17.6	17.4	-5.0
COc1cc(C(=O)Nc2nc(-c3ccc(F)cc3)cs2)ccc1OCC(=O)N1CCOCC1	-0.2	96.1*	29.0	60.1*	5.0
CCOc1cc(S(=O)(=O)N2CCN(CC)CC2)ccc1Cl	-0.5	89.7*	-8.5	9.0	-1.6
SMILES	Hsp70 act	L major viab	HSF1 activator	T cruzi inh	HSF1 inhib
CCOc1cc(/C=N/Nc2nnc(C)n2N)ccc1O	x	x	58.3*	-4.0	30.9
CC(=O)N1CCc2cc(Br)cc(S(=O)(=O)NCCCN3CCCC(C)C3)c21 (stereo not given)	-0.1	99.8*	-4.5	-11.0	-6.0
O=C(Cn1nc2ccccc2n1)N/N=C/c1cc([N+](=O)[O-])ccc1O	-0.3	-4.5	-62.5	-11.8	-53.3*
Cc1ccc2[nH]c(C(=O)N3CCC(C(N)=O)CC3)cc2c1	x	x	7.9	-5.7	3.0
Cc1ccc(N=CC2=C(O)CC(c3ccc(Cl)cc3)CC2=O)cc1 (stereo not given)	-0.1	-13.8	6.9	-1.3	-4.2
CCC1=NN(C(=O)c2ccc(Cl)cc2)C(O)(c2ccccc2)C1 (stereo not given)	x	x	27.8	9.9	13.5
Cc1cc(C(=O)CN2CCCC2)c(C)n1-c1ccc(Cl)cc1	-0.1	52.6*	-1.0	15.0	-2.8
CCOc1ccccc1-c1nc(-c2cc3ccc(C)cc3[nH]c2=O)no1	-0.1	68.9*	14.0	31.0	13.9
Cc1ccccc1NC(=O)Cc1nc(COC(=O)CNS(=O)(=O)c2cccc(Br)c2)cs1	x	x	6.1	-5.0	-1.0
C[C@@H]1NC(=O)N(CCCn2ccnc2)C1=O	x	x	-10.6	-9.9	1.3
COc1ccccc1CNC(=O)c1cn(C)c2ccc(S(=O)(=O)N3CCCC3)cc2c1=O	-0.1	9.8	-3.1	22.3	3.5
Cn1cc(C(=O)N/N=C/C2=C(N3CCOCC3)C(=C\c3ccccc3)/CC2)ccc1=O	0.0	-4.1	22.6	-12.2	11.5
CN(C(=O)CSc1nc(-c2ccccc2)cn1N)C(c1ccccc1)c1ccccc1	0.1	99.8*	38.9	7.6	20.3
CC(NO)/C(=N\O)c1cccs1 (stereo not given)	-0.2	-6.4	-57.3	-8.2	-51.2*
Cc1cc(=O)oc2cc(OCc3ccc(C(=O)N4CCN(c5ccccc5)CC4)cc3)ccc12	0.0	64.9*	34.0	43.5	14.6
CCOc1ccc(NC(=O)Cn2sc3nc(C)cc(C)c3c2=O)cc1	x	x	27.3	50.0	19.9
Cc1ccc(O)c(NC(=O)CSc2n[nH]c(-c3ccccc3)n2)c1	x	x	109.3*	-15.0	120.3
O=C(CCCc1c[nH]c2ccccc12)NCC1COc2ccccc2O1 (stereo not given)	-0.2	55.2*	8.2	2.4	1.8
CCOC(=O)N1CCC(n2c(SCC(=O)Nc3ccccc3OC)nc3ccccc3c2=O)CC1	0.1	10.8	-4.5	56.1*	-6.0
CCN1CCCC1CNCC(O)COc1ccc(C(C)(C)C)cc1C (stereo not given)	0.0	86.0*	16.0	7.4	7.1
C/C(N)=C(/C#N)C(=O)COC(=O)C(c1ccccc1)c1ccccc1	-0.5	73.0*	7.7	-4.6	-4.2
COc1ccc(N(CC(=O)Nc2ccc(C)c(C)c2)C2=NC3CS(=O)(=O)CC3S2)cc1 (stereo not given)	x	x	10.1	-7.8	0.4
Nc1nc2n(c1C(=O)c1ccccc1)CCC2	-0.5	-0.5	-75.5	-1.8	-70.1*
COCCNCCCCSc1ccc(Cl)cc1	0.2	91.6*	5.8	10.1	4.0

Bioassay records: PubChem BioAssay, several laboratories
